Results as given in ChEMBL document CHEMBL3286242, “Design, synthesis and biological evaluation of arylcinnamide hybrid derivatives as novel anticancer agents” (Eur J Med Chem, 2014).
The source made the active and inactive calls. The calls are words filed in the database; no cut-off is given here.

Legend:
HeLa [1] = experiment: Induction of apoptosis in human HeLa cells assessed as caspase-9 activation at 1 to 2.5 uM after 24 to 48 hrs by Western blotting analysis; assay type: functional, cell-based
How it was run: (§1)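 HeLa cells treated at indicated concentrations and times; washed in cold PBS, lysed 30 min at 0 °C, cleared at 15 000 × g; 20 μg protein resolved on 7.5–15% gradient SDS-PAGE, blotted to PVDF, primary antibodies 2 h room temperature, peroxidase secondary 60 min, ECL detection; β-actin reprobe for loading.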

HeLa [2] = experiment: Induction of apoptosis in human HeLa cells assessed as GSH depletion after 24 hrs by CMFDA staining-based flow cytometry; assay type: functional, cell-based
How it was run: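 HeLa cells treated 24 h with compound, alone or with 100 μM NAC; harvested and loaded with 5 μM CMFDA, 30 min at 37 °C; intracellular GSH read as CMFDA fluorescence by flow cytometry; means ± SEM.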

HeLa [3] = experiment: Induction of apoptosis in human HeLa cells assessed as caspase-3 activation at 1 to 2.5 uM by Western blotting analysis; assay type: functional, cell-based; details: TDE = time-dependent effect; how it was run: as §1
LoVo = experiment: Resistance ratio of IC50 for human LoVo/DX cells to IC50 for human LoVo cells; assay type: functional
How it was run: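 Ratio of IC50 in resistant line to IC50 in parental line (CEMVbl-100/CEM; LoVoDoxo/LoVo), each IC50 from 72 h MTT dose–response curves, ≥3 independent experiments.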

HeLa [4] = experiment: Induction of intracellular ROS generation in human HeLa cells at 1 to 5 uM after 1 to 6 hrs by hydroethidine staining-based flow cytometry; assay type: functional, cell-based
How it was run: (§2)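 HeLa cells treated at various concentrations and times; ROS followed by flow cytometry with H2DCFDA or hydroethidine (HE, mainly superoxide).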

HeLa [5] = experiment: Induction of apoptosis in human HeLa cells assessed as reduction in Bcl-2 protein expression at 1 to 2.5 uM after 48 hrs by Western blotting analysis; assay type: functional, cell-based; how it was run: as §1
HeLa [6] = experiment: Induction of apoptosis in human HeLa cells assessed as caspase activation at 2.5 uM after 48 hrs in presence of pan-caspase inhibitor z-VAD.fmk; assay type: functional, cell-based
How it was run: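 HeLa cells given 2.5 μM compound for 48 h with or without 100 μM z-VAD.fmk pan-caspase inhibitor; viability measured; means ± SEM of three independent experiments, Student's t-test.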

HeLa [7] = experiment: Induction of intracellular ROS generation in human HeLa cells after 1 to 6 hrs by H2DCFDA staining-based flow cytometry; assay type: functional, cell-based; how it was run: as §2
HeLa [8] = experiment: Induction of apoptosis in human HeLa cells assessed as cell viability at 2.5 uM after 48 hrs by MTT assay in presence of N-acetylcysteine; assay type: functional, cell-based
How it was run: (§3)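 HeLa cells exposed to 2.5 μM compound for 48 h with scavengers (NAC 100 μM, GSH 1 mM or DTT 1 mM, among others); viability by MTT; means ± SEM of four independent experiments, Student's t-test.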

HeLa [9] = experiment: Induction of apoptosis in human HeLa cells assessed as cell viability at 2.5 uM after 48 hrs by MTT assay in presence of reduced glutathione; assay type: functional, cell-based; how it was run: as §3
HeLa [10] = experiment: Cell cycle arrest in human HeLa cells assessed as accumulation at G2/M phase after 24 hrs by propidium iodide staining-based flow cytometry; assay type: functional
How it was run: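 HeLa cells in exponential growth (2.5 × 10^5) treated 24 h at various concentrations; ethanol-fixed (70%, ice-cold), lysed with RNase A/0.1% Triton X-100, PI-stained; DNA content by flow cytometry, phase percentages from DNA histograms.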

HeLa [11] = experiment: Induction of apoptosis in human HeLa cells assessed as reduction in Bcl-2 protein expression at 1 to 2.5 uM by Western blotting analysis; assay type: functional, cell-based; details: TDE = time-dependent effect; how it was run: as §1
[12] = Cytotoxicity against human SEM cells assessed as growth inhibition after 72 hrs by MTT assay; assay type: functional, cell-based

## C=C(Br)C(=O)Nc1ccc(/C=C/C(=O)Nc2cc(OC)c(OC)c(OC)c2)cc1
HeLa [1]
  Activity: inactive
HeLa [2]
  Activity: Dose-dependent effect
HeLa [3]
  Activity: tde
LoVo
  Ratio IC50: 0.6
HeLa [4]
  Activity: inactive
HeLa [5]
  Activity: Active
HeLa [6]
  Activity: inactive
HeLa [7]
  Activity: Dose-dependent effect
HeLa [8]
  Activity: inactive
HeLa [9]
  Activity: inactive
HeLa [10]
  Activity: Dose-dependent effect
HeLa [11]
  Activity: tde
[12]
  IC50: 110 nM
